# Data from ChEMBL document CHEMBL2417469, “Synthesis of novel analogs of 2-pyrazoline obtained from [(7-chloroquinolin-4-yl)amino]chalcones and hydrazine as potential antitumor and antimalarial agents” (Eur J Med Chem, 2013).
# What was measured:
# Plasmodium falciparum [1] = assay: Antimalarial activity against Plasmodium falciparum NF54 infected in human serum after 48 hrs by fluorometric method; type: functional, organism-based
# Procedure, shortened: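 Asynchronous P. falciparum NF54 cultures at 1.5–2% parasitemia, 5% hematocrit in RPMI with 10% human serum; equal volumes of parasite suspension and compound dilutions (from 100 µg/mL stock) incubated 48 h, 37 °C, 90% N2/5% CO2/5% O2. DNA extracted with proteinase K lysis, stained with ethidium bromide; fluorescence-based viability vs compound-free control. IC50 by Probit; triplicate.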
# Plasmodium falciparum [2] = assay: Antimalarial activity against Plasmodium falciparum NF54 infected in human serum at 20 ug/ml after 48 hrs by fluorometric method; type: functional
# Procedure, shortened: (§1)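 Asynchronous P. falciparum NF54 at 1.5–2% parasitemia, 5% hematocrit in RPMI with 10% human serum, exposed 48 h at 37 °C under 90% N2/5% CO2/5% O2 at the stated concentration; parasite DNA stained with ethidium bromide after proteinase K lysis; viability % = (Flu treated − medium)/(Flu untreated − medium) ×100; triplicate.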
# [3] = Toxicity in RBC (unknown origin) assessed as hemolysis after 48 hrs at 20 to 80 ug/ml by spectrophotometry; type: cell-based, Erythrocyte; conditions: red blood cells (RBC); read-out: Activity
# Procedure, shortened: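 Red blood cells at 5% hematocrit in RPMI 1640 exposed to 20, 40 and 80 µg/mL for 48 h at 37 °C; free hemoglobin read spectrophotometrically at 542 nm.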
# Plasmodium falciparum [4] = assay: Antimalarial activity against Plasmodium falciparum NF54 infected in human serum at 22.2 ug/ml after 48 hrs by fluorometric method; type: functional; procedure, shortened: as §1
Compound,IC50 (Plasmodium falciparum [1]),inhibition at 20 µg/mL (Plasmodium falciparum [2]),hemolysis at 48 h [3],inhibition at 22.2 µg/mL (Plasmodium falciparum [4])
O=CN1N=C(c2ccc(Nc3ccnc4cc(Cl)ccc34)cc2)CC1c1ccc(Br)cc1 (stereo unspecified),14.1 µg/mL,50.8%,3.2%,–
Cc1ccc(C2CC(c3cccc(Nc4ccnc5cc(Cl)ccc45)c3)=NN2C=O)cc1 (stereo unspecified),–,0%,–,–
CC(=O)N1N=C(c2ccc(Nc3ccnc4cc(Cl)ccc34)cc2)CC1c1ccc(Br)cc1 (stereo unspecified),–,6.8%,–,–
O=CN1N=C(c2cccc(Nc3ccnc4cc(Cl)ccc34)c2)CC1c1ccc(Br)cc1 (stereo unspecified),–,12.5%,–,–
COc1cc(C2CC(c3ccc(Nc4ccnc5cc(Cl)ccc45)cc3)=NN2C(C)=O)cc(OC)c1OC (stereo unspecified),–,0%,–,–
CC(=O)N1N=C(c2ccc(Nc3ccnc4cc(Cl)ccc34)cc2)CC1c1ccc(C)cc1 (stereo unspecified),–,10.6%,–,–
CCN(CC)CCCC(C)Nc1ccnc2cc(Cl)ccc12 (stereo unspecified) [CHLOROQUINE PHOSPHATE],–,–,17.2%,68.4%
COc1ccc(C2CC(c3ccc(Nc4ccnc5cc(Cl)ccc45)cc3)=NN2C(C)=O)cc1 (stereo unspecified),> 100 µg/mL,38.3%,3.1%,–
CC(=O)N1N=C(c2ccc(Nc3ccnc4cc(Cl)ccc34)cc2)CC1c1ccccc1 (stereo unspecified),38 µg/mL,33%,2.8%,–
